Laboratory results as given in publication PMC6589821 (Bioorganic & medicinal chemistry, 2019).
“Also recorded” adds a separate entry of the source.

Legend:
[1] = test system: pseudotyped HIV; settings: earlier work; cited from earlier work
[2] = test system: p160 Gag-Pol; settings: earlier work; cited from earlier work
[3] = test system: HIV-1 FSS RNA; assay: SPR binding to immobilised HIV-1 FSS RNA; settings: for ka / kd: SPR, 1:1 Langmuir fit, average of four curves
[4] = test system: HIV IIIB; settings: earlier work; cited from earlier work
[5] = test system: HIV-1 AD.MDR01; settings: patient-derived strain; cited from earlier work
[6] = test system: HEK293FT cells; assay: WST-1 cytotoxicity assay; format: cell-based; settings: 24 hours
[7] = test system: HIV-1 FSS RNA; assay: Competitive SPR assay with excess yeast tRNA in solution; format: binding
How it was run: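 Streptavidin was coupled by EDC/NHS onto a CM5 chip, then ethanolamine-blocked; about 2000 RU of biotinylated HIV-1 FSS RNA (refolded 3 min at 75 °C in HBS, pH 7.4) was captured on one flow cell. Analyte was injected with or without excess bulk yeast tRNA at 80 μL/min for 1 min in HBS. At least two injections per condition.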

[8] = test system: HIV-1 FSS RNA; assay: Competition dialysis, HIV-1 FSS hairpin; format: binding; settings: 2.0 μM compound, 2.5 μM RNA, 36 hours, 8 competing human hairpins
How it was run: (§1)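 RNA hairpins refolded at 2.5 μM in PBS with 1 mM EDTA (3 min 25 °C, 3 min 90 °C, 5 min 27 °C). Duplicate dialysis tubes (MWCO 3500) of RNA, plus an RNA-free control, dialysed 36 h against 2.0 μM test compound in PBS. Bound compound released with 1% Triton X-100 (final). Total compound per tube quantified by HPLC against a calibration curve.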

[9] = test system: IRF5 RNA; assay: Competition dialysis, IRF5 mRNA hairpin; format: binding, human; settings: 2.0 μM compound, 2.5 μM RNA, 36 hours
How it was run: as §1

[10] = test system: hairpin derived from BDNF; assay: Competition dialysis, BDNF mRNA hairpin; format: binding, human; settings: 2.0 μM compound, 2.5 μM RNA, 36 hours
How it was run: as §1

SMILES | ka [3] [M⁻¹ s⁻¹] | kd [3] [s⁻¹] | further results
CCc1nc2cc3ccccc3cc2cc1C(=O)N[C@@H](C/C=C\C[C@H](NC(=O)c1cc2cc3ccccc3cc2nc1CC)C(=O)N1CCC[C@H]1C(=O)N[C@@H](Cc1ccccc1)C(=O)NCCCN)C(=O)N1CCC[C@H]1C(=O)N[C@@H](Cc1ccccc1)C(=O)NCCCN [Compound 2] | – | – | effect on pseudotyped HIV [1]: inhibited both production and infectivity; p160 Gag-Pol level in virus (Western blot) [2]: concentration-dependent increases in p160 Gag-Pol
CCc1nc2cc3ccccc3cc2cc1C(=O)N(C)[C@@H](CCn1cc(C[C@@H](C(=O)N2CCC[C@H]2C(=O)N(C)[C@@H](Cc2ccccc2)C(=O)NCCCN)N(C)C(=O)c2cc3cc4ccccc4cc3nc2CC)nn1)C(=O)N1CCC[C@H]1C(=O)N(C)[C@@H](Cc1ccccc1)C(=O)NCCCN [Compound 3] | 190000 | 0.003 | inhibition of laboratory strain HIV-1 IIIB [4]: inhibited; inhibition of multidrug resistant strain [5]: inhibited; effect on pseudotyped HIV [1]: inhibited both production and infectivity; p160 Gag-Pol level in virus (Western blot) [2]: concentration-dependent increases in p160 Gag-Pol
CCc1nc2ccccc2cc1C(=O)N(C)[C@@H](CCn1cc(C[C@@H](C(=O)N2CCC[C@H]2C(=O)N(C)[C@@H](Cc2ccccc2)C(=O)NCCCN)N(C)C(=O)c2cc3ccccc3nc2CC)nn1)C(=O)N1CCC[C@H]1C(=O)N(C)[C@@H](Cc1ccccc1)C(=O)NCCCN [Compound 4] | 64900 | 0.0237 | effect on cellular metabolism (WST-1) [6]: significant effects below a concentration of 40 micromolar
CCc1nc2ccccc2cc1C(=O)N(C)[C@@H](CCn1cc(C[C@@H](C(=O)N2C[C@H](O)C[C@H]2C(=O)N(C)[C@@H](Cc2ccccc2)C(=O)NCCCN)N(C)C(=O)c2cc3ccccc3nc2CC)nn1)C(=O)N1C[C@H](O)C[C@H]1C(=O)N(C)[C@@H](Cc1ccccc1)C(=O)NCCCN [Compound 5] | 14900 | 0.0068 | –
CN(C(=O)c1cnc2ccccc2c1)[C@@H](CCn1cc(C[C@@H](C(=O)N2CCC[C@H]2C(=O)N(C)[C@@H](Cc2ccccc2)C(=O)NCCCN)N(C)C(=O)c2cnc3ccccc3c2)nn1)C(=O)N1CCC[C@H]1C(=O)N(C)[C@@H](Cc1ccccc1)C(=O)NCCCN [Compound 6] | 56600 | 0.00226 | fold lower affinity for the FSS than compound 3 ([3]; KD ratio versus 3): 4 fold; change of binding constant with versus without excess tRNA ([7]; SPR traces with and without excess tRNA): within statistical error; also recorded: little impact on binding; binding among hairpins in competition dialysis [8]: preferentially binds to HIV-1 FSS; binding in competition dialysis [9]: appreciably bound; binding in competition dialysis [10]: appreciably bound
CN(C(=O)c1cnc2ccccc2c1)[C@@H](CCn1cc(C[C@@H](C(=O)N2C[C@H](O)C[C@H]2C(=O)N(C)[C@@H](Cc2ccccc2)C(=O)NCCCN)N(C)C(=O)c2cnc3ccccc3c2)nn1)C(=O)N1C[C@H](O)C[C@H]1C(=O)N(C)[C@@H](Cc1ccccc1)C(=O)NCCCN [Compound 7] | 67400 | 0.00542 | –
CCc1nc2ccccc2cc1C(=O)N(C)[C@@H](CCn1cc(C[C@@H](C(=O)N2CCC[C@H]2C(=O)N(C)[C@@H](Cc2ccccc2)C(N)=O)N(C)C(=O)c2cc3ccccc3nc2CC)nn1)C(=O)N1CCC[C@H]1C(=O)N(C)[C@@H](Cc1ccccc1)C(N)=O [Compound 8] | 1690 | 0.0207 | –
CN(C(=O)c1cnc2ccccc2c1)[C@@H](CCn1cc(C[C@@H](C(=O)N2C[C@H](O)C[C@H]2C(=O)N(C)[C@@H](Cc2ccccc2)C(N)=O)N(C)C(=O)c2cnc3ccccc3c2)nn1)C(=O)N1C[C@H](O)C[C@H]1C(=O)N(C)[C@@H](Cc1ccccc1)C(N)=O [Compound 10] | 4090 | 0.00541 | fold difference in KD between 10 and 6 ([3]; KD ratio 10 versus 6): 23 fold
NC[C@@H]1O[C@H](O[C@H]2[C@@H](O)[C@H](O[C@@H]3[C@@H](O)[C@H](N)C[C@H](N)[C@H]3O[C@H]3O[C@H](CN)[C@@H](O)[C@H](O)[C@H]3N)O[C@@H]2CO)[C@H](N)[C@@H](O)[C@@H]1O [Neomycin, neomycin, reference compound] | – | – | SPR signal for HIV-1 FSS binding with tRNA ([7]; 30 μM tRNA, 3-fold excess relative to neomycin): completely ablated
